From article PMC11986672 (RSC Medicinal Chemistry, 2025)
Values joined by “and” are separate entries in the source; they are usually repeats but may differ in a detail not shown here. Identical values can stand only once. “Also recorded” adds a separate entry of the source. Like-named read-outs stand apart in the source and are kept apart here.

Experiments:
[1] = system: human endometrial cancer (HEC1A) cells; assay: MTT cytotoxicity assay, HEC1A; type: cell-based; conditions: for IC50: Homo sapiens, HEC-1-A, 48 h, read-out: HEC1A IC50, MTT cell viability, 48 h, n = 3 biological repeats; for Selectivity ratio: IC50 MAD11 divided by IC50 HEC1A
Summary of the method: (§1)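 HEC1A (5000/well) and MAD11 (2500/well) cells were seeded and held overnight at 37 °C. Test compound was reconstituted in DMSO and serially diluted in medium to final 160, 80, 40, 20, 10, 5, 2.5 and 1.25 μM, in triplicate, with matched DMSO in all wells. After 48 h, MTT was added for 3 h, formazan solubilised (4 mM HCl, 0.1% NP-40, isopropanol) and absorbance read at 590/620 nm. IC50 was taken against vehicle controls; selectivity = MAD11 IC50 / HEC1A IC50.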

[2] = system: noncancerous human endometrial stromal (MAD11) cells; assay: MTT cytotoxicity assay, MAD11; type: cell-based; conditions: MAD11, 48 h, read-out: MAD11 IC50
Summary of the method: as §1

[3] = system: HEC1A endometrial cancer cells; assay: Thiol rescue experiment; type: cell-based, human; conditions: for rescue of cytotoxicity by NAC and GSH pre-treatment: NAC or GSH 2 mM for 40 min; for IC50: Homo sapiens, HEC-1-A; for ΔIC50 (+GSH): IC50 with GSH minus IC50 of compound alone; for ΔIC50 (+NAC): IC50 with NAC minus IC50 of compound alone
Summary of the method: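 HEC1A cells were seeded on day 1 (5000/well). On day 2 they were pre-treated 40 min with NAC or GSH, 2 mM in medium neutralised to pH 7.4. Test compound was then added (final 160–1.25 μM serial dilutions, triplicate, equal DMSO), with 48 h incubation. The MTT readout (3 h, absorbance 590/620 nm) followed. IC50 was compared with cells given no thiol.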

[4] = system: CALU-1 (lung squamous cell carcinoma); assay: MTT cytotoxicity assay, CALU-1; type: cell-based; conditions: Homo sapiens, Calu-1, read-out: Mean IC50 CALU-1
Summary of the method: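 Uses the HEC1A MTT protocol: test compound in DMSO, diluted to final 160 down to 1.25 μM in two-fold steps, in triplicate, with equal DMSO in controls. […] CALU-1 was cultured in MEM in place of DMEM. […]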

HEC1A cancer cells = assay: Oxygen consumption rate assay; type: cell-based, human; conditions: over 120 minutes, compared to vehicle (DMSO) control, 21 at 20 μM
Summary of the method: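 Seahorse XF96 OCR assay. HEC1A cells (15 000/well) adhered 24 h in DMEM, 10% FBS, penicillin/streptomycin at 37 °C, 5% CO₂. Medium was then swapped for unbuffered phenol-red-free DMEM (25 mM glucose, 4 mM glutamine, 1 mM pyruvate, pH 7.4), with 40 min degassing at 37 °C without CO₂. Three baseline reads preceded compound injection; 11 cycles (3 min wait, 3 min mix, 2 min measure) followed. OCR was normalised to the third baseline reading; DMSO served as vehicle control.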

[5] = Pharmacokinetic profiling in vivo; design: species or system C57BL/6 mice
[6] = 10 mg kg−1 via oral gavage in C57BL/6 mice; cited from earlier work

Compound	IC50 [1]	Selectivity ratio [1]	IC50 [2]	decrease of potency with GSH pre-treatment (times) ([3]; HEC1A, GSH 2 mM)	decrease of potency with NAC pre-treatment (times) ([3]; HEC1A, NAC 2 mM)	rescue of cytotoxicity by NAC and GSH pre-treatment ([3]; HEC1A)	IC50 ([3]; read-out: +GSH IC50 ± SEM)	IC50 ([3]; read-out: +NAC IC50)	IC50 ([3]; read-out: Alone IC50)	ΔIC50 (+GSH) [3]	ΔIC50 (+NAC) [3]	IC50 [4]	maximum OCR increase (HEC1A cancer cells)	half-life ([5]; C57BL/6, mouse, plasma, po, 20 mg/kg)	half-life longer than BH10 ([5]; oral administration, versus BH10 t1/2 = 21.6 min)	half-life [6]
O=C1C(Cl)=C(NCCCN2CCCCC2)C(=O)c2ccccc21 [Compound 21, 2-Chloro-3-((3-(piperidin-1-yl)propyl)amino)-[1,4]-naphthoquinone]	1.83 µM	2.62	4.79 µM	8.7 times	7.1 times	partially rescued	16 µM	13 µM	1.83 µM	+14.17 μM	+11.17 μM	4.7 µM	approximately 280%	–	–	–
Cc1nc2c(n1CCCN1CCCCC1)C(=O)c1ccccc1C2=O [Compound 44, 2-Methyl-1-(3-(piperidin-1-yl)propyl)-1H-naphtho[2,3-d]imidazole-4,9-dione]	6.4 µM	3.6 and 3.59	23 µM	–	–	did not rescue; also recorded: unaffected	7.4 µM	6.8 µM	6.4 µM	+1.00 μM	+0.40 μM	15.4 µM	130%	26.8 min	5.2 min	–
O=C1C(Cl)=C(NCCN2CCOCC2)C(=O)c2ccccc21 [BH10, 2-chloro-3-[(2-morpholin-4-ylethyl)amino]naphthalene-1,4-dione, reference compound]	10.2 µM	2.51	25.6 µM	–	–	rescued	> 80 µM	58 µM	–	>+69.78 μM	+47.78 μM	16.7 µM	up to 200%	–	–	21.6 min
